Reference: publication PMC10938339 (ACS Omega, 2024)
Read-outs that look alike come from different tables or passages of the source.

Tests used:
PPT1 [1] = target: T1, PPT1 (Homo sapiens, UniProt P50897); assay: biochemical; conditions: for IC50: IC50 (95 % CI)
T1 sequence (P50897 28-306): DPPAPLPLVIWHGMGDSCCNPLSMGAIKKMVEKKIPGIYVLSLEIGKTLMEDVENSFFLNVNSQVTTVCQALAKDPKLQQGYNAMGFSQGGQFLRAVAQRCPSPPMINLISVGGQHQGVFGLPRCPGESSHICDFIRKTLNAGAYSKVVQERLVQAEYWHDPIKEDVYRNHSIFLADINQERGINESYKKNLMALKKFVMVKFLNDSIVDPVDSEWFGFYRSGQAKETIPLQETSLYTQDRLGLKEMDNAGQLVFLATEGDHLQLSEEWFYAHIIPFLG

PPT1 [2] = conditions: cited from earlier work
[3] = system: neuroblastoma SH-SY5Y cell line; assay type: cell-based, human; conditions: 48 h treatment, alamarBlue 18 h; NA = not active
[4] = target: T2, PPT1 in HepG2 cell extracts (Homo sapiens, UniProt P50897); assay: PPT1 inhibition in HepG2 cell extracts; assay type: biochemical; conditions: cell extracts treated 1 h
T2 sequence (P50897 28-306): T1 sequence (P50897 28-306)
Summary of the method: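 HepG2 lysates, prepared as for cells (MPER, protease inhibitor, 0.5% Triton X-100, 14,000 rpm spin), were treated directly with compound for 1 h. PPT1 activity was then read with the MU-6S-Palm-βGlc/β-glucosidase assay, measuring 4-methylumbelliferone fluorescence. Biological duplicates with technical triplicates; percent activity expressed relative to DMSO control.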

PPT1 in HepG2 cells = target: T3, PPT1 in HepG2 cells (Homo sapiens, UniProt P50897); assay: PPT1 inhibition in HepG2 cells; assay type: cell-based; conditions: intact cells treated 5 h, activity relative to DMSO control
T3 sequence (P50897 28-306): T1 sequence (P50897 28-306)
Summary of the method: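 HepG2 cells in DMEM + 10% FBS (37 °C, 5% CO2) were seeded overnight, then exposed to compound in medium for 5 h. They were lysed in MPER with protease inhibitor and 0.5% Triton X-100, spun at 14,000 rpm for 15 min, and protein-normalised. Lysates were assayed with MU-6S-Palm-βGlc plus β-glucosidase (4-MU fluorescence, Ex 365/Em 448, 4-MU standard curve). Biological duplicates, technical triplicates; activity relative to DMSO.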

[5] = cited from earlier work
[6] = cited from earlier work; remark: listed apart in the source

Compound | IC50 (PPT1 [1]) | further results
CCN(CC)Cc1cc(Nc2ccnc3cc(Cl)ccc23)ccc1O [Amodiaquine] | 344 µM | –
CC(C)(C)NC1CCN(c2cc(NCc3ccc(Cl)cc3)nc3ccccc23)CC1 [GNS561] | – | PPT1 inhibition (PPT1 [2]; 1 μM after 3 h): 25%; PPT1 inhibition (PPT1 [2]; 1 μM after 72 h): 50%
OC(c1cc(C(F)(F)F)nc2c(C(F)(F)F)cccc12)C1CCCCN1 (centres unmarked) [Mefloquine] | – | inhibition at 125 µM (PPT1 [1]; compound 125 μM): ≤ 50%
Cc1ncc([N+](=O)[O-])n1CCO [Metronidazole] | > 100 µM | –
CCOC(=O)[N-]c1cn(N2CCOCC2)n[o+]1 [Molsidomine] | > 100 µM | –
Cc1ncc([N+](=O)[O-])n1CC(O)CCl (centres unmarked) [Ornidazole] | > 100 µM | –
CC(CN1c2ccccc2Sc2ccccc21)N(C)C (centres unmarked) [Promethazine] | > 100 µM | –
Cn1nnc2c(C(N)=O)ncn2c1=O [Temozolomide] | 236 µM | –
CN(C)[C@@H]1C(O)=C(C(N)=O)C(=O)[C@@]2(O)C(O)=C3C(=O)c4c(O)cccc4[C@@](C)(O)[C@H]3C[C@@H]12 [Tetracycline] | > 100 µM | –
Cc1ccc(C(=O)c2cc(O)c(O)c([N+](=O)[O-])c2)cc1 [Tolcapone] | 179 µM | blood–brain barrier penetration [6]: can penetrate the blood–brain barrier
COc1cc(C=O)ccc1O [Vanillin] | 647 µM | –
TVB-3166 | – | PPT1 inhibition (in words) (PPT1 [1]; FASN inhibitors tested against PPT1): did not inhibit PPT1

More lines, main results first:

IC50 (PPT1 [1]) | Compound | further results
47.2 µM | CCN(CC)CCCC(C)Nc1ccnc2cc(Cl)ccc12 (centres unmarked) [Chloroquine] | –
111 µM | CCN(CC)CCNc1ccc(CO)c2sc3ccccc3c(=O)c12 [Hycanthone] | –
109 µM | CCN(CCO)CCCC(C)Nc1ccnc2cc(Cl)ccc12 (centres unmarked) [Hydroxychloroquine] | SH-SY5Y IC50 [3]: did not reach a 50% decrease in cell viability at the highest concentration tested
0.179 µM | CCCCCCCCCCC[C@@H](C[C@@H]1OC(=O)[C@H]1CCCCCC)OC(=O)[C@H](CC(C)C)NC=O [Orlistat] | PPT1 inhibition in HepG2 cell extracts (in words) [4]: inhibited PPT1 in cell extracts; PPT1 inhibition in HepG2 cells (in words) (PPT1 in HepG2 cells): poor PPT1 inhibition; oral absorption [5]: poorly orally absorbed; % Inhibition (PPT1 [1]; Spectrum Collection library screen, substrate 20 μM): 90.7%
0.0118 µM | CCCCCCCCCC[C@@H]1C(=O)O[C@H]1CCc1ccc(OC)c(OC)c1 [Palmostatin B] | PPT1 inhibition in HepG2 cell extracts (in words) [4]: inhibited PPT1 in cell extracts; PPT1 inhibition in HepG2 cells (in words) (PPT1 in HepG2 cells): poor PPT1 inhibition
~169 µM | CCN(CC)CCCC(C)Nc1c2ccc(Cl)cc2nc2ccc(OC)cc12 (centres unmarked) [Quinacrine] | –
63.3 µM | CO[C@H]1/C=C/O[C@@]2(C)Oc3c(C)c(O)c4c(O)c(c(/C=N/N5CCN(C6CCCC6)CC5)c(O)c4c3C2=O)NC(=O)/C(C)=C\C=C\[C@H](C)[C@H](O)[C@@H](C)[C@@H](O)[C@@H](C)[C@H](OC(C)=O)[C@@H]1C [Rifapentine] | –
~156 µM | C[C@@H]1O[C@@H](OC[C@H]2O[C@@H](Oc3c(-c4ccc(O)c(O)c4)oc4cc(O)cc(O)c4c3=O)[C@H](O)[C@@H](O)[C@@H]2O)[C@H](O)[C@H](O)[C@H]1O [Rutin trihydrate] | –
